≈ marks a conversion by molar mass, not a printed value. Calls of active or inactive are those of the source. The rule behind the calls is not given here.
Key:
DCN1-like protein 1 [1] = target: T1, DCN1-like protein 1 (Homo sapiens, UniProt Q96GG9)
[2] = Solubility of the compound at pH 7.4 after 18 hrs by UV-spectroscopy; type: physicochemical; details: buffer
In short: (§1)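 Measured in triplicate within at least one experiment; values reported as mean ± standard deviation.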

[3] = Permeability of the compound at 10 uM by PAMPA; type: ADME; details: for Papp at 10 µM: PAMPA, read-out: permeability; for permeability: pampa, 10 µM
In short: as §1

DCN1-like protein 1 [4] = target: T1, DCN1-like protein 1; assay: Inhibition of human DCN1-mediated cullin neddylation assessed as reduction in transfer of fluorescein-5-maleimide-tagged NEDD8 from N-terminally acetylated human UBE2M to CUL2-CTD measured for 10 sec by pulse-chase assay
BJ = assay: Growth inhibition of human BJ cells; type: cell-based
In short: (§2)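 In vitro monolayer proliferation assay in BJ cells (normal fibroblasts lacking DCN1 amplification) and HCC95 cells (squamous cell carcinoma line carrying DCN1 amplification). EC50 is reported as mean ± standard deviation from at least one experiment run in triplicate. A ">" value means less than 50% growth inhibition at the highest concentration tested.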

HCC95 = assay: Growth inhibition of human HCC95 cells; type: functional, cell-based
In short: as §2

Homo sapiens = species: Homo sapiens; assay: Inhibition of human RBX1-catalyzed CUL2(CTD) neddylation assessed as reduction in transfer of N-terminal cys-tagged NEDD8 from UBE2M to CUL2-CTD at 12.5 uM measured up to 6 mins by pulse-chase assay
In short: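 In vitro pulse-chase monitoring NEDD8 transfer from UBE2M to the CUL2 C-terminal domain, stimulated by DCN1 together with RBX1. The CUL2 domain stands in for cullins 1-5. The assay is a variation of a previously published pulse-chase format, also run against each of the five DCN family members.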

DCN1-like protein 1 [5] = target: T1, DCN1-like protein 1; assay: Binding affinity biotinylated human GST-tagged DCN1 by ITC method

T1 sequence (Q96GG9 whole entry): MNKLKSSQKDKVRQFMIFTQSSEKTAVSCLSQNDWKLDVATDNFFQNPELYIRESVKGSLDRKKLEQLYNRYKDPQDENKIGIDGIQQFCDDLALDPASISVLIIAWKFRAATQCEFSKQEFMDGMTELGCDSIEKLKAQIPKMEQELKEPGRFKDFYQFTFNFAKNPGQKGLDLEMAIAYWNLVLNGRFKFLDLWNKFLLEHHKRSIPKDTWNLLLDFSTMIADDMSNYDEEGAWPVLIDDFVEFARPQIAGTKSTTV

Structure (SMILES)	IC50 (DCN1-like protein 1 [1])	solubility at 18 h [2]	Papp at 10 µM [3]	further results
COc1cccc(NC(=O)NC2CCN(Cc3ccccc3)CC2)c1	> 67 µM			
CCCCN1CCC(N(Cc2ccc3c(c2)OCO3)C(=O)Nc2cccc(C(F)(F)F)c2)CC1	0.36 µM	71 µM (≈ 33.9 µg/mL)	> 2200 ×10⁻⁶ cm/s	EC50 (DCN1-like protein 1 [4]): 0.11 µM; EC50 (BJ): > 40 µM; EC50 (HCC95): 46 µM
O=C(Nc1cccc(C(F)(F)F)c1)N(Cc1ccccc1)C1CCN(CC2CCCCC2)CC1	0.62 µM	1.2 µM (≈ 0.568 µg/mL)	< 1 ×10⁻⁶ cm/s	
O=C(Nc1cccc(I)c1)NC1CCN(Cc2ccccc2)CC1	> 67 µM			
O=C(Nc1cccc(C(F)(F)F)c1)NC1CCN(Cc2ccccc2Cl)CC1	28 µM	0.3 µM (≈ 0.124 µg/mL)	830 ×10⁻⁶ cm/s	
CC(C)(C)CN1CCC(N(Cc2ccccc2)C(=O)Nc2cccc(C(F)(F)F)c2)CC1	0.96 µM			
O=C(Nc1cccc(C(F)(F)F)c1)NC1CCN(Cc2ccccc2F)CC1	13 µM	44 µM (≈ 17.4 µg/mL)		permeability [3]: 1500 ×10⁻⁶ cm/s
O=C(Nc1cccc(C(F)(F)F)c1)N(Cc1ccccc1)C1CCN(Cc2cc[nH]n2)CC1	2.4 µM	54 µM (≈ 24.7 µg/mL)	> 2200 ×10⁻⁶ cm/s	
CCCCCN1CCC(N(Cc2ccccc2)C(=O)Nc2cccc(C(F)(F)F)c2)CC1	0.66 µM	58 µM (≈ 26 µg/mL)		permeability [3]: 1400 ×10⁻⁶ cm/s
O=C(Nc1cccc(C(F)(F)F)c1)N(Cc1ccccc1)C1CCN(Cc2c[nH]cn2)CC1	5.9 µM	110 µM (≈ 50.3 µg/mL)	50 ×10⁻⁶ cm/s	
CCCN1CCC(N(Cc2ccc3c(c2)OCO3)C(=O)Nc2cccc(C(F)(F)F)c2)CC1		66 µM (≈ 30.6 µg/mL)	> 2200 ×10⁻⁶ cm/s	EC50 (BJ): > 23 µM; EC50 (HCC95): > 40 µM
CCCN1CCC(N(CCOC)C(=O)Nc2cccc(C(F)(F)F)c2)CC1	21 µM	64 µM (≈ 24.8 µg/mL)		permeability [3]: 1600 ×10⁻⁶ cm/s
O=C(Nc1cccc(C(F)(F)F)c1)N(Cc1ccccc1)C1CCN(Cc2nccs2)CC1		6.3 µM (≈ 2.99 µg/mL)	310 ×10⁻⁶ cm/s	
CCCN1CCC(N(CC2CCCCC2)C(=O)Nc2cccc(C(F)(F)F)c2)CC1	2.4 µM	90 µM (≈ 38.3 µg/mL)	> 2200 ×10⁻⁶ cm/s	
O=C(Nc1cccc(C(F)(F)F)c1)NC1CCN(Cc2ccc(F)cc2)CC1	14 µM	19 µM (≈ 7.51 µg/mL)	> 2200 ×10⁻⁶ cm/s	
CCCCS(=O)(=O)N1CCC(N(Cc2ccccc2)C(=O)Nc2cccc(C(F)(F)F)c2)CC1		1 µM (≈ 0.498 µg/mL)	< 1 ×10⁻⁶ cm/s	
O=C(Nc1cccc(C(F)(F)F)c1)N(Cc1ccccc1)C1CCN(CC2CC2)CC1	0.21 µM	75 µM (≈ 32.4 µg/mL)	> 2200 ×10⁻⁶ cm/s	
Cc1ccc(CN2CCC(NC(=O)Nc3cccc(C(F)(F)F)c3)CC2)cc1		14 µM (≈ 5.48 µg/mL)	> 2200 ×10⁻⁶ cm/s	
O=C(Nc1cccc(C(F)(F)F)c1)NC1CCN(Cc2cccc(Cl)c2)CC1		0.7 µM (≈ 0.288 µg/mL)		permeability [3]: 1700 ×10⁻⁶ cm/s

Structure (SMILES)	IC50 (DCN1-like protein 1 [1])	solubility at 18 h [2]	Papp at 10 µM [3]	further results
CC(C)(C)N1CCC(N(Cc2ccc3c(c2)OCO3)C(=O)Nc2cccc(C(F)(F)F)c2)CC1	0.31 µM	75 µM (≈ 35.8 µg/mL)	> 2200 ×10⁻⁶ cm/s	EC50 (DCN1-like protein 1 [4]): 0.37 µM; EC50 (BJ): > 40 µM; EC50 (HCC95): > 40 µM; inhibition (Homo sapiens): inactive
O=C(Nc1cccc(C(F)(F)F)c1)N(Cc1ccccc1)C1CCN(Cc2cccnc2)CC1	20 µM	30 µM (≈ 14.1 µg/mL)	> 2200 ×10⁻⁶ cm/s	
CC(=O)O[C@H]1CN(Cc2ccccc2)CC[C@@H]1NC(=O)Nc1cccc(C(F)(F)F)c1	12 µM			
O=C(Nc1cccc(C(F)(F)F)c1)N(Cc1ccccc1)C1CCN(Cc2ccc3c(c2)OCO3)CC1	12 µM	< 0.1 µM	> 2200 ×10⁻⁶ cm/s	
CC(C)CCN1CCC(N(Cc2ccccc2)C(=O)Nc2cccc(C(F)(F)F)c2)CC1	0.79 µM	60 µM (≈ 26.9 µg/mL)	> 2200 ×10⁻⁶ cm/s	
CCCC(=O)N1CCC(N(Cc2ccccc2)C(=O)Nc2cccc(C(F)(F)F)c2)CC1		< 0.1 µM	> 2200 ×10⁻⁶ cm/s	
Cn1nccc1-c1cccc(NC(=O)NC2CCN(Cc3ccccc3)CC2)c1	> 67 µM	78 µM (≈ 30.4 µg/mL)	> 2200 ×10⁻⁶ cm/s	
Cc1ccccc1CN1CCC(NC(=O)Nc2cccc(C(F)(F)F)c2)CC1	4 µM	44 µM (≈ 17.2 µg/mL)		permeability [3]: 1200 ×10⁻⁶ cm/s
CCCN1CCC(N(Cc2ccncc2)C(=O)Nc2cccc(C(F)(F)F)c2)CC1		85 µM (≈ 35.7 µg/mL)	700 ×10⁻⁶ cm/s	
CCCS(=O)(=O)N1CCC(N(Cc2ccccc2)C(=O)Nc2cccc(C(F)(F)F)c2)CC1	0.74 µM	0.5 µM (≈ 0.242 µg/mL)	< 1 ×10⁻⁶ cm/s	
O=C(Nc1cccc(C(F)(F)F)c1)N(Cc1ccccc1)C1CCNCC1	21 µM	71 µM (≈ 26.8 µg/mL)	> 2200 ×10⁻⁶ cm/s	
CC(C)(C)CCN1CCC(N(Cc2ccccc2)C(=O)Nc2cccc(C(F)(F)F)c2)CC1	0.17 µM	5.8 µM (≈ 2.68 µg/mL)	> 2200 ×10⁻⁶ cm/s	
O=C(Nc1cccc(C(F)(F)F)c1)N(Cc1ccccc1)C1CCN(Cc2ccc(F)cc2)CC1	10 µM	0.9 µM (≈ 0.437 µg/mL)	> 2200 ×10⁻⁶ cm/s	
Cc1cccc(NC(=O)NC2CCN(Cc3ccccc3)CC2)c1	44 µM			
CCCN1CCC(N(Cc2ccccc2)C(=O)Nc2cccc(C(F)(F)F)c2)CC1	0.82 µM	39 µM (≈ 16.4 µg/mL)		permeability [3]: 1800 ×10⁻⁶ cm/s; Kd (DCN1-like protein 1 [5]): 0.86 µM; EC50 (DCN1-like protein 1 [4]): 0.4 µM; EC50 (BJ): > 23 µM; EC50 (HCC95): > 40 µM
CCCN1CCC(N(CC(C)C)C(=O)Nc2cccc(C(F)(F)F)c2)CC1	5.8 µM	96 µM (≈ 37 µg/mL)		permeability [3]: 1900 ×10⁻⁶ cm/s
O=C(Nc1ccc2c(c1)OCO2)NC1CCN(Cc2ccccc2)CC1	> 67 µM			
O=C(Nc1cccc(CN2CCOCC2)c1)NC1CCN(Cc2ccccc2)CC1	> 67 µM	75 µM (≈ 30.6 µg/mL)	220 ×10⁻⁶ cm/s	
CCOc1cc(CN2CCC(N(Cc3ccccc3)C(=O)Nc3cccc(C(F)(F)F)c3)CC2)cc(Cl)c1O		0.4 µM (≈ 0.225 µg/mL)	110 ×10⁻⁶ cm/s	

Structure (SMILES)	IC50 (DCN1-like protein 1 [1])	solubility at 18 h [2]	Papp at 10 µM [3]	further results
CCCN1CCC(N(Cc2cc(F)cc(C(F)(F)F)c2)C(=O)Nc2cccc(C(F)(F)F)c2)CC1	1 µM	37 µM (≈ 18.7 µg/mL)	> 2200 ×10⁻⁶ cm/s	EC50 (DCN1-like protein 1 [4]): 0.18 µM; EC50 (BJ): > 23 µM; EC50 (HCC95): 21 µM; inhibition (Homo sapiens): inactive
CCCN1CCC(N(Cc2ccco2)C(=O)Nc2cccc(C(F)(F)F)c2)CC1	0.75 µM	69 µM (≈ 28.3 µg/mL)	> 2200 ×10⁻⁶ cm/s	Kd (DCN1-like protein 1 [5]): 0.7 µM; EC50 (DCN1-like protein 1 [4]): 0.57 µM; EC50 (BJ): > 23 µM; EC50 (HCC95): > 23 µM
CCCN1CCC(N(CCC)C(=O)Nc2cccc(C(F)(F)F)c2)CC1	10 µM	61 µM (≈ 22.7 µg/mL)		permeability [3]: 1600 ×10⁻⁶ cm/s
O=C(Nc1cccc(C(F)(F)F)c1)N(Cc1ccccc1)C1CCN(CC2CCCC2)CC1	0.37 µM	48 µM (≈ 22.1 µg/mL)	990 ×10⁻⁶ cm/s	
CCCCN(C(=O)Nc1cccc(C(F)(F)F)c1)C1CCN(CCC)CC1	1.4 µM	70 µM (≈ 27 µg/mL)	> 2200 ×10⁻⁶ cm/s	
CCCN1CCC(N(CCC(C)C)C(=O)Nc2cccc(C(F)(F)F)c2)CC1	2.7 µM	61 µM (≈ 24.4 µg/mL)		permeability [3]: 1500 ×10⁻⁶ cm/s
O=C(Nc1cccc(C(F)(F)F)c1)N(Cc1ccccc1)C1CCN(Cc2ccccc2)CC1		11 µM (≈ 5.14 µg/mL)	300 ×10⁻⁶ cm/s	
O=C(Nc1cccc(C(F)(F)F)c1)NC1CCN(Cc2ccc(Cl)cc2)CC1	25 µM	0.8 µM (≈ 0.329 µg/mL)		permeability [3]: 1300 ×10⁻⁶ cm/s
O=C(Nc1cccc(C(F)(F)F)c1)NC1CCN(C(=O)c2ccccc2)CC1	> 67 µM	2.8 µM (≈ 1.1 µg/mL)	910 ×10⁻⁶ cm/s	
O=C(Nc1cccc(C(F)(F)F)c1)NC1CCN(Cc2ccccc2)CC1		32 µM (≈ 12.1 µg/mL)	670 ×10⁻⁶ cm/s	EC50 (BJ): > 24 µM; EC50 (HCC95): > 32 µM
O=C(Nc1cccc(C(F)(F)F)c1)N(Cc1ccccc1)C1CCN(Cc2ccc3c(c2)OCCO3)CC1	0.36 µM	1 µM (≈ 0.526 µg/mL)	> 2200 ×10⁻⁶ cm/s	
CCCN1CCC(N(Cc2cccnc2)C(=O)Nc2cccc(C(F)(F)F)c2)CC1		< 0.1 µM		permeability [3]: 1300 ×10⁻⁶ cm/s; EC50 (BJ): > 23 µM; EC50 (HCC95): > 23 µM
CSc1cccc(NC(=O)NC2CCN(Cc3ccccc3)CC2)c1	> 67 µM			
O=C(Nc1cccc(-n2cccc2)c1)NC1CCN(Cc2ccccc2)CC1	> 67 µM	1 µM (≈ 0.374 µg/mL)	930 ×10⁻⁶ cm/s	
Cc1ccc(NC(=O)NC2CCN(Cc3ccccc3)CC2)cc1Cl	> 67 µM	2.4 µM (≈ 0.859 µg/mL)	> 2200 ×10⁻⁶ cm/s	
O=C(Nc1ccccc1)NC1CCN(Cc2ccccc2)CC1	> 67 µM	68 µM (≈ 21 µg/mL)		permeability [3]: 1400 ×10⁻⁶ cm/s
Cc1cccc(CN2CCC(NC(=O)Nc3cccc(C(F)(F)F)c3)CC2)c1	6.6 µM	35 µM (≈ 13.7 µg/mL)	> 2200 ×10⁻⁶ cm/s	
O=C(Nc1cccc(C(F)(F)F)c1)NC1CCN(Cc2cccc(F)c2)CC1	16 µM	50 µM (≈ 19.8 µg/mL)	> 2200 ×10⁻⁶ cm/s	
O=C(Nc1cccc(C(F)(F)F)c1)N(Cc1ccccc1)C1CCN(CCC(F)(F)F)CC1	23 µM	2.3 µM (≈ 1.09 µg/mL)	440 ×10⁻⁶ cm/s	

Reference: ChEMBL document CHEMBL4219151, “Piperidinyl Ureas Chemically Control Defective in Cullin Neddylation 1 (DCN1)-Mediated Cullin Neddylation” (J Med Chem, 2018)
